FLuc stim CS = FLuc activators, initial screening, artefact control for FLuc-dependent activation tests, biochemical, ATPlite luminescence; Luciferin 4-monooxygenase (Photinus pyralis), P08659; ATPlite luciferase biochemical, 10 min; 0 = ATP-free wells, 1 = DMSO control; activation factor at 10 µM; 200,000 tested, under 10 active; AID 1027, 2008;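 active = luciferase activation factor, scaled between plate controls, of at least 2 with compound at 10 µM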
Target sequence (P08659 whole entry, looked up): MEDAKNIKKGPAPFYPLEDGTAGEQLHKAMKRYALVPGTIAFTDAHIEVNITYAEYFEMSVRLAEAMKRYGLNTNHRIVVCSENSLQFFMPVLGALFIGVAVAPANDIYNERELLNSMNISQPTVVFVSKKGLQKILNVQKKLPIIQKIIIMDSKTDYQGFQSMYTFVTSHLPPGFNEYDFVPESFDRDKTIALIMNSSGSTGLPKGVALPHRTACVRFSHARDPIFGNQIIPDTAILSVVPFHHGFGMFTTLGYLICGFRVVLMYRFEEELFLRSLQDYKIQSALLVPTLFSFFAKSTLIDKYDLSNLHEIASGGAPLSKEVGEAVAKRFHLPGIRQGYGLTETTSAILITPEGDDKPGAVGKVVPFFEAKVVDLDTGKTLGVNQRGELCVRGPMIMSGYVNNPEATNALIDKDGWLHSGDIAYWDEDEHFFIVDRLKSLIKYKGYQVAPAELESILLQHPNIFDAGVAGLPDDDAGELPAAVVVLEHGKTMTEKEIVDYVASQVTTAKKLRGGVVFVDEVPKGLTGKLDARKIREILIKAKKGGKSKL
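Material: Luciferase/luciferin reagent mix; Doses: test compounds dosed from 2 mM stocks in 100% DMSO; Schedule: 10 min incubation after luciferase reagent addition, room temperature; Measured by: luminescence from luciferase reaction; Read-out: luminescence gain marking luciferase activators.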
NF-kB expr up = activators of NF-kB expression in neurons, primary screen, cell-based, HTS | fold change at 12.5 µM | 1.6% of 190,000 active | human neuronal cells, NF-kB reporter expression; active compounds read high; in the data active = fold change above about 3.3
STAT1 activator = STAT1 signaling activators, primary screen, cell-based, HTS, luciferase reporter; activation (% of control), % at 5.5 µM; NIH 3T3 STAT1-luciferase reporter, IFN-gamma, luminescence; 100% = IFN-gamma alone, no compound; AID 932, 2007; 2.6% of 200,000 active;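 active = activation above the screen-wide mean activation plus 3 SD, cut at about 130% in these data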;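 also: raw ratio to IFN-gamma control signal so 100% means no change and 0% no light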
Pf gamet viab = late stage P. falciparum gametocyte viability inhibitors, primary screen, ATP luminescence, HTS. P. falciparum stage V gametocytes, 24 h. inhibition, % at 10.9 µM. 0.065% of 150,000 active;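 active = inhibition above the mean plus 3 SD of compounds within the control limits, set per campaign, cut at about 38% in these data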;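 also: 0% = DMSO wells and 100% = medium only without gametocytes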
FLuc inh counter = firefly luciferase enzyme inhibitors, primary screen, artefact control for luciferase-based inhibitor screens, biochemical, luminescence, ATPLite; 10 min; 1.5% of 200,000 active; AID 1006, 2008; Luciferin 4-monooxygenase (Photinus pyralis), P08659; inhibition, % at 10 µM;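 active = inhibition above about 50% when tested at 10 µM, limit read from the data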
APP 5'UTR act = activators of APP 5'UTR luciferase reporter, primary screen, SH-SY5Y cells. 1% of 190,000 active. SH-SY5Y APP 5'UTR luciferase reporter, luminescence; zero percent = DMSO vehicle wells. activation, % at 2 µM;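 active = activation above a set limit, based on mean plus 3 SD of controls, cut at about 140% in these data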
* = called active by the depositor; · = no result given. An excerpt weighted towards active compounds, which were near 3.5% of everything screened.

SMILES	FLuc stim CS	NF-kB expr up	STAT1 activator	Pf gamet viab	FLuc inh counter	APP 5'UTR act
Oc1[nH]c2ccccc2c1N=Nc1ccccc1F	1	4.1*	151*	0	1	66
Cc1c(C(=O)OC2CCCC2C)[nH]c2c1C(=O)CCC2 (centres undefined)	1	2	110	·	0	25
COc1cc(-c2nnc(SCC3(c4ccc(Br)cc4)OCCO3)o2)cc(OC)c1OC	1	0.89	101	·	-1	-1
N=c1nc(SCCC(=O)O)ss1	1	0.72	95	·	-4	-9
CCCOc1ccc(/C=c2\sc3nc(-c4ccco4)nn3c2=O)cc1OCC	1	1.1	109	-3	0	1
CCC(C(=O)NC(C)(C)C)N(Cc1ccc(F)cc1)C(=O)c1snc(C(N)=O)c1N (centres undefined)	·	·	·	-10	·	·
CC1CCc2nc(NC(=O)Cc3cccs3)sc2C1 (centres undefined)	0.8	4.3*	143*	-12	17	105
Cc1nc(C(=O)O)nn1-c1cc(Cl)ccc1Cl	1	0.86	104	-5	-3	-1
Clc1ccc(-c2nnc(SCc3nc4ccccc4[nH]3)o2)c(Cl)c1	1	1.1	96	·	-5	55
Cc1ccc(CSc2ccc(-c3ccco3)nn2)cc1	0.4	3.3*	125	-5	55*	71
CC(=O)CSc1nnc(-c2ccc3c(c2)OCO3)o1	0.3	1.8	77	-23	67*	35
NC(=O)c1cccnc1Nc1cccc([N+](=O)[O-])c1	1	2.5	134*	-20	-4	88
COc1ccc(/C=N/Nc2nc3ccccc3c(=O)n2-c2ccccc2)cc1OC	0.3	0.95	111	1	69*	6
O=C(CCc1ccccc1)Nc1ccccc1	0.9	1.9	114	·	5	29
O=C(N/N=C/c1ccc(F)cc1)c1cc(-c2ccco2)nc2ccccc12	0.5	1.4	93	·	48	1
O=C(/C=C/c1ccc(Cl)cc1Cl)N1CCc2ccccc21	0.4	2.9	141*	10	63*	103
CCc1cc2cc(OC)ccc2nc1SCC(=O)NNC(=O)c1ccco1	1	·	104	-9	-3	25
CN(C)CCCNC(=O)c1cc2sc3ccccc3c2s1	1	1.4	106	·	-3	-5
CC(C)n1nc(C(=O)Oc2ccc(Cl)cc2)c2ccccc2c1=O	1	1	99	·	-4	-19
COCC(=O)Nc1cc(C(=O)NCCc2ccccc2)ccc1Cl	1	1.8	145*	-41	0	74
O=C1c2ccccc2C(=O)N1c1ccc(Cl)cn1	1	1.1	96	·	-2	7
O=C(N/N=C/c1ccccn1)c1cccc([N+](=O)[O-])c1	1	0.78	114	-5	4	-2
O=C1N/C(=C/c2ccc(N3CCCC3)cc2)C(=O)N1c1ccccc1	1	1.6	131*	17	0	39
Cc1ccn2c(C(=O)c3ccc(Cl)cc3)cnc2c1	0.5	2	146*	·	52*	165*
O=C(COc1cccc2cccnc12)N/N=C1\SCC(=O)N1Cc1ccccc1	1	1	96	-16	-2	·
SMILES	FLuc stim CS	NF-kB expr up	STAT1 activator	Pf gamet viab	FLuc inh counter	APP 5'UTR act
Cc1cc(C)nc(-n2nc(C)c(Sc3ccc(F)cc3)c2N)n1	1	3	131*	·	-1	165*
CCOC(=O)c1csc(NC(=O)c2ccccc2)n1	0.9	3.6*	136*	·	14	144*
COc1ccc(NC(=O)C2=Cc3ccccc3OC2)cc1	0.5	9.5*	81	8	52*	157*
C=CCSc1ncc(CO)n1Cc1ccccc1	1	0.79	96	9	-1	-3
C=CCNc1ncnc2c1[nH]c1ccc(C)cc12	0.6	4.5*	139*	27	41	179*
Cc1ccc(N2C(=S)N=C(Nc3ccccc3C)C23CCOC(C)(C)C3)cc1 (centres undefined)	1.1	1	105	-17	-9	9
Cc1nc2ccccn2c1C(=O)Nc1ccc2c(c1)OCCO2	0.5	1.1	103	5	54*	58
COc1cccc2sc(Nc3nc4ccc(NC(C)=O)cc4s3)nc12	0.9	1.1	132*	-16	9	-14
Cc1cc(/C=C(\C#N)C(=O)Nc2ccccc2)c(C)n1-c1ccc(C(=O)O)cc1	·	·	·	7	·	·
C[C@H](NC(N)=O)C(=O)Nc1ccc(OCc2ccccc2)cc1	0.9	2.2	132*	2	6	52
COc1ccc(/C=C2\CC/C(=C\c3ccc(OC)c(OC)c3)C2=O)cc1OC	0.3	1.8	101	-3	66*	-44
COc1ccc(CCN=C(N)Nc2nc(C)cc(C)n2)cc1	1	1.1	71	11	-2	24
O=C(CSc1ccc(-c2cccc([N+](=O)[O-])c2)nn1)N1CCCC1	1	1.1	108	·	2	17
O=C(COc1ccccc1[N+](=O)[O-])N(Cc1ccccc1)c1ccccn1	1	1	103	-6	-4	-6
C/C(=N\NC(=O)Cc1ccc(Cl)cc1)c1ccccc1O	·	·	·	-28	·	·
CCOc1ccccc1NC(=O)NCc1ccco1	·	·	·	-1	·	·
CCc1ccc(-c2cn3nc(C)c(C)nc3n2)cc1	0.2	2.9	22	10	84*	2
O=C1N/C(=C/c2ccc(N3CCOCC3)o2)C(=O)N1c1ccccc1	0.9	6.2*	100	10	6	-54
CCOC(=O)Cc1ccc(NC(=O)c2ccc(C(C)(C)C)cc2)cc1	0.5	0.36	67	7	54*	-71
COc1cccc(-c2nnn(CC(C)=O)n2)c1	0.7	2.2	134*	4	34	127
Cc1cc(NC(=O)c2ccc(-c3ccccc3F)o2)no1	0.9	2	144*	·	10	58
COc1ccc2oc(C(=O)NCCC(C)C)c(C)c2c1	0.5	1	135*	-6	50	139*
O=C(Nc1nsc(-c2ccccc2)n1)c1ccc(F)cc1	0.6	1.6	129*	·	36	90
C=C[C@@H]1c2ccccc2N(S(=O)(=O)c2ccc(C)cc2)[C@H](c2ccc(C(=O)OC)cc2)C1(C#N)C#N	·	·	·	-7	·	·

Screening results deposited in PubChem by several laboratories.
